Assay results gathered from unrelated publications.
Each line is one published result; the experiments were not run side by side.
Target: Serine/threonine-protein kinase PknB (pknB, Mycobacterium tuberculosis, UniProt P9WI81)

| SMILES | observed | technique | tested at | quantity | result |
| --- | --- | --- | --- | --- | --- |
| Nc1ncnc2occ(-c3ccc(NC(=O)Nc4cc(C(F)(F)F)ccc4F)cc3)c12 | cell-free assay | – | 20 µM | remaining signal | 66% |
| Cc1ccc(C(=O)Nc2ccc(CN3CCN(C)CC3)c(C(F)(F)F)c2)cc1C#Cc1cnc2cccnn12 | cell-free assay | – | 23.5 nM | remaining signal | 98% |
| CC1CCCN1c1nccc(-c2cnn3ncccc23)n1 (centres unmarked) | binding | – | 1 µM | remaining binding | 100% |
| C[C@H](c1ccnc(Nc2nc3ccc(-c4cc(N(C)C)ncn4)cc3[nH]2)c1)N1CCN(C(=O)CC(F)(F)F)CC1 | cell-free assay | competition with immobilised ligand | 0.1 µM | remaining binding | 91% |
| Nc1ncc(-c2nc(N3CCOCC3)nc(N3CCOCC3)n2)c(C(F)F)n1 | cell-free assay | – | 10 µM | remaining signal | 66% |
| C[C@@H]1CN(c2cc(-c3n[nH]c4ccc(OC5(C)CC5)cc34)ncn2)C[C@H](C)O1 | cell-free assay | competition with immobilised ligand | 0.1 µM | remaining binding | 95% |
| COc1cc(Nc2ncc(F)c(Nc3ccc4c(n3)NC(=O)C(C)(C)O4)n2)cc(OC)c1OC | binding | competition with immobilised ligand | 10 µM | inhibition | 46% |
| CN(C)c1nccc(-c2cnn3ncccc23)n1 | binding | – | 1 µM | remaining binding | 76% |
